Measurements reported in ChEMBL document CHEMBL4138194, “Synthesis of unprecedented steroidal spiro heterocycles as potential antiproliferative drugs” (Eur J Med Chem, 2018).

Key:
SW1573 = test: Antiproliferative activity against human SW1573 cells after 48 hrs by SRB assay; format: functional; conditions: SW1573, 48 h
Summary of the method: (§1)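 Seeded at 2 500 cells/well, per doubling time. Compounds were dissolved in DMSO at 400× the top test concentration and tested in triplicate at dilutions spanning 1–100 µM, starting day 1 after plating, with 0.25% v/v DMSO as control. After 48 h, cells were fixed with cold TCA for 60 min at 4 °C, then SRB-stained. Background-corrected OD was read at 530 nm, and percentage growth was calculated against untreated cells using T0 and end-point OD (NCI formulas).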

HBL-100 = test: Antiproliferative activity against human HBL100 cells after 48 hrs by SRB assay; format: functional; conditions: HBL-100, 48 h; summary of the method: as §1
HeLa = test: Antiproliferative activity against human HeLa cells after 48 hrs by SRB assay; format: functional; summary of the method: as §1
A549 = test: Antiproliferative activity against human A549 cells after 48 hrs by SRB assay; format: functional; conditions: A549, 48 h; summary of the method: as §1
WiDr = test: Antiproliferative activity against human WiDr cells after 48 hrs by SRB assay; format: functional
Summary of the method: (§2)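 Plated at 5 000 cells/well, per doubling time. Compounds were dissolved in DMSO at 400× the maximum final concentration and tested in triplicate between 1 and 100 µM for 48 h, beginning day 1 after plating, with 0.25% v/v DMSO as control. Cells were then TCA-fixed for 60 min at 4 °C and SRB-stained. Background-corrected OD was read at 530 nm, and percentage growth was derived against untreated control from start and end OD (NCI formulas).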

T47D = test: Antiproliferative activity against human T47D cells after 48 hrs by SRB assay; format: functional; summary of the method: as §2
[1] = Cytotoxicity against human hTERT-BJ cells assessed as cell growth inhibition after 48 hrs SRB assay; format: cell-based
Summary of the method: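 BJ-hTert cells were seeded at 10 000/well and exposed from day 1 for 48 h to compounds in triplicate across 1–100 µM. DMSO stocks were 400× the top concentration, with a 0.25% v/v DMSO control. Cells were fixed with ice-cold TCA for 60 min at 4 °C and SRB-stained. Background-corrected OD was read at 530 nm, and percentage growth was computed relative to untreated cells using T0 and final OD (NCI formulas).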

| Structure (SMILES) | GI50 (SW1573) [µM] | GI50 (HeLa) [µM] | GI50 (A549) [µM] | GI50 (T47D) [µM] | GI50 (HBL-100) [µM] | GI50 (WiDr) [µM] | GI50 at 48 h [1] [µM] |
| --- | --- | --- | --- | --- | --- | --- | --- |
| C[C@]12CC[C@@H]3c4ccc(O)cc4CC[C@H]3[C@@H]1CC[C@@]2(O)CNC(=S)Nc1ccccc1 | 21 | 6.3 | 9.8 | 5.7 | 15 | 4.5 |  |
| C[C@]12CC[C@H](O)C[C@@H]1CC[C@@H]1[C@@H]2CC[C@@]2(C)[C@H]1CC[C@@]2(O)CN=[N+]=[N-] | > 100 | > 100 | > 100 | > 100 | > 100 | > 100 |  |
| C[C@]12CC[C@@H]3c4ccc(O)cc4CC[C@H]3[C@@H]1CC[C@@]2(O)CN | 43 | 27 | 39 | 30 | 34 | 22 |  |
| C[C@]12CC[C@@H]3c4ccc(O)cc4CC[C@H]3[C@@H]1CC[C@@]21CNC(=O)O1 | 18 | 1.3 | 5.4 | 4.4 | 6.3 | 9.2 |  |
| C[C@]12CC[C@@H]3c4ccc(O)cc4CC[C@H]3[C@@H]1CC[C@@]2(O)CNC(=S)NC1CCCCC1 | 14 | 3.3 | 4.5 | 3.9 | 5.1 | 2.8 |  |
| C[C@]12CC[C@H](O)C[C@@H]1CC[C@@H]1[C@@H]2CC[C@@]2(C)[C@H]1CC[C@@]2(O)CNC(=S)NC1CCCCC1 | 15 | 21 | 16 | 18 | 18 | 18 |  |
| C[C@]12CC[C@@H]3c4ccc(OCc5ccccc5)cc4CC[C@H]3[C@@H]1CC[C@@]2(O)CN=[N+]=[N-] | 29 | 2.9 | 13 | 4.1 | 22 | 2.4 |  |
| C[C@]12CC[C@H](O)CC1=CC[C@@H]1[C@@H]2CC[C@]2(C)C(c3cccnc3)=CC[C@@H]12 [ABIRATERONE] | 85 | 7.9 | 95 | 24 | > 100 | 42 | 4.5 |
| COC(=O)NC[C@]1(O)CC[C@H]2[C@@H]3CC[C@H]4C[C@@H](O)CC[C@]4(C)[C@H]3CC[C@@]21C | 92 | 70 | 38 | 41 | 99 | 39 |  |
| C[C@]12CC[C@H](O)C[C@@H]1CC[C@@H]1[C@@H]2CC[C@@]2(C)[C@H]1CC[C@@]2(O)CN | 19 | 22 | 17 | 21 | 20 | 25 |  |
| CCCCNC(=S)NC[C@]1(O)CC[C@H]2[C@@H]3CCc4cc(O)ccc4[C@H]3CC[C@@]21C | 15 | 4.2 | 4.8 | 3.9 | 7.2 | 4.4 |  |
| C[C@]12CC[C@H](O)C[C@@H]1CC[C@@H]1[C@@H]2CC[C@@]2(C)[C@H]1CC[C@@]2(O)CNC(=S)Nc1ccccc1 | 27 | 27 | 29 | 34 | 27 | 17 |  |

Now those with a lower GI50 (SW1573), led by results:

| GI50 (SW1573) [µM] | GI50 (HeLa) [µM] | GI50 (A549) [µM] | GI50 (T47D) [µM] | Structure (SMILES) | GI50 (HBL-100) [µM] | GI50 (WiDr) [µM] | GI50 at 48 h [1] [µM] |
| --- | --- | --- | --- | --- | --- | --- | --- |
| 9.4 | 14 | 12 | 5.8 | CCCCNC(=S)NC[C@]1(O)CC[C@H]2[C@@H]3CC[C@H]4C[C@@H](O)CC[C@]4(C)[C@H]3CC[C@@]21C | 13 | 4.5 |  |
| 6 | 4 | 3.7 | 4.5 | C[C@]12CC[C@H](O)C[C@@H]1CC[C@@H]1[C@@H]2CC[C@@]2(C)[C@H]1CC[C@@]21CNC(=O)O1 | 10 | 3.8 | < 1 |
| 5.9 | 3.5 | 6.8 | 4.3 | COC(=O)NC[C@]1(O)CC[C@H]2[C@@H]3CCc4cc(O)ccc4[C@H]3CC[C@@]21C | 4 | 4.9 |  |
| 3.9 | 5.3 | 3.9 | 2.1 | C[C@]12CC[C@H](O)CC1=CC[C@@H]1[C@@H]2CC[C@]2(C)C(n3cnc4ccccc43)=CC[C@@H]12 [GALETERONE] | 10 | 2.7 | 5 |
| 3.4 | 3.3 | 2.6 | 2.6 | C[C@]12CC[C@@H]3c4ccc(O)cc4CC[C@H]3[C@@H]1CC[C@@]21CN=C(Nc2ccccc2)O1 | 4.4 | 2.6 | 1.4 |
| 2.2 | 2.1 | 1.4 | 0.45 | CCCCNC1=NC[C@@]2(CC[C@H]3[C@@H]4CCc5cc(O)ccc5[C@H]4CC[C@@]32C)O1 | 2.9 | 0.34 | < 1 |
| 1.5 | 1.3 | 1.1 | 0.71 | C[C@]12CC[C@@H]3c4ccc(O)cc4CC[C@H]3[C@@H]1CC[C@@]21CN=C(NC2CCCCC2)O1 | 1.5 | 0.34 | < 1 |
| 1.5 | 1.6 | 1.5 | 1.2 | C[C@]12CC[C@H](O)C[C@@H]1CC[C@@H]1[C@@H]2CC[C@@]2(C)[C@H]1CC[C@@]21CN=C(NC2CCCCC2)O1 | 2 | 0.96 | 1.2 |
| 1.2 | 1.6 | 1.4 | 1.2 | CCCCNC1=NC[C@@]2(CC[C@H]3[C@@H]4CC[C@H]5C[C@@H](O)CC[C@]5(C)[C@H]4CC[C@@]32C)O1 | 2.1 | 0.87 | < 1 |
